Here are results for eleven compounds from ChEMBL document CHEMBL1134666, “Design, synthesis, and biological evaluation of novel nucleoside and nucleotide analogues as agents against DNA viruses and/or retroviruses” (J Med Chem, 2001).

Converted amounts (≈) assume the structure as drawn.

Assay [1] is described as follows: Inhibitory effect on HSV-1 induced mortality in NMRI mice upon (ip) administration at a dose of 250 mk/kg/day. It is filed as functional, Human alphaherpesvirus 1. The essentials:
(§1)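 Two-week-old NMRI mice (~7 g, 15-20 per group) were infected ip with 4 × 10⁴ units HSV-1 (KOS). Compound was given ip once daily for 6 consecutive days starting 4 h postinfection; controls received saline. Mean day of symptom onset and of death were recorded, with % symptom-free and % surviving at day 21, when the experiment ended.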

Assay [2] is described as follows: Inhibitory effect on HSV-1 induced mortality in NMRI mice upon (ip) administration at a dose of 150 mk/kg/day. It is filed as functional, Human alphaherpesvirus 1. Put shortly:
as §1

Another assay relates to CCRF-CEM. Briefly: Cellular toxic effect was determined in CEM cells. It is filed as functional, cell-based. Conditions: Homo sapiens.
Assay [3] has as its system Human immunodeficiency virus 1. Nature of the assay: Inhibition of cytopathogenicity against human HIV-1(IIIB) in MT-4 cells. It is filed as functional, organism-based. Conditions: Human immunodeficiency virus 1, MT4. In general terms: Damage to the host cells serves as the signal in cytopathic effect assays.
Another assay relates to MT4. Briefly: Cellular toxic effect was determined in MT-4 cells. It is filed as functional, cell-based. Conditions: Homo sapiens.
The subject of assay [4] is Moloney murine sarcoma virus. Nature of the assay: Inhibition of virus-induced cytopathogenicity against moloney murine sarcoma virus(MSV)in CEM cells in cell protection assay. It is filed as functional, organism-based. Conditions: CCRF-CEM. The essentials:
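Cell-protection assay with Moloney murine sarcoma virus in CEM cells; inhibition of virus-induced cytopathogenicity measured and IC50 derived by linear regression from the average of duplicate determinations.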

The nature of assay [5]: Inhibitory effect on HSV-1 induced mortality in NMRI mice upon (ip) administration at a dose of 100 mk/kg/day. It is filed as functional, Human alphaherpesvirus 1. The essentials: as §1
The test system of assay [6] is Human immunodeficiency virus 2. Nature of the assay: Inhibition of cytopathogenicity against human HIV-2(LAV-2) in MT-4 cells. It is filed as functional, organism-based. Conditions: Human immunodeficiency virus 2, MT4.
The test system of assay [7] is Vero. Briefly: Maximum velocity constant of the rate of phosphorylation was determined n the presence of Vero cell thymidine kinase. It is filed as functional, Chlorocebus sabaeus.
A short description of assay [8]: Inhibitory effects on HSV-1 induced mortality in NMRI mice upon (ip) administration at a dose of 250 mk/kg/day. It is filed as functional, Human alphaherpesvirus 1. Put shortly:
as §1

In the next assay the target is T1, Adenosine deaminase (Bos taurus, UniProt P56658).
T1 sequence (P56658 whole entry): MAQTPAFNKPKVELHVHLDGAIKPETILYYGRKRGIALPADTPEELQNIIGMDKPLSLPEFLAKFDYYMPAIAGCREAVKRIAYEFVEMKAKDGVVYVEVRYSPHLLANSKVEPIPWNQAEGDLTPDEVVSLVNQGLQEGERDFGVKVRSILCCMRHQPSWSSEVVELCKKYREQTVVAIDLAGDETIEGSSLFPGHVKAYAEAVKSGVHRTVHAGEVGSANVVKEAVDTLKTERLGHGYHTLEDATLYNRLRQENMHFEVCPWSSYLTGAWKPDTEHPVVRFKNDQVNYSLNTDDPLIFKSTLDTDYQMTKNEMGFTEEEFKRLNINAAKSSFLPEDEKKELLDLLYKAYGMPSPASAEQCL
Briefly: Inhibitory activity against adenosine deaminase. Put shortly:
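Calf mucosal adenosine deaminase. Ki determined by the Kaplan method, with ara-A as substrate and the test compound added to the substrate solutions.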

A short description of assay [9]: Inhibitory effects on HSV-1 induced mortality in NMRI mice upon (ip) administration at a dose of 150 mk/kg/day. It is filed as functional, Human alphaherpesvirus 1. Put shortly: as §1
A short description of assay [10]: Inhibitory effects on HSV-1 induced mortality in NMRI mice upon (ip) administration at a dose of 100 mk/kg/day. It is filed as functional, Human alphaherpesvirus 1. Put shortly:
as §1

The subject of assay [11] is Vero. Nature of the assay: Maximum velocity constant of the rate of phosphorylation was determined against Vero cell thymidine kinase. It is filed as functional, Chlorocebus sabaeus.

`Nc1ncnc2c1ncn2CCOCP(=O)(O)O` [ADEFOVIR]: the Animal death is listed as above 21% in assay [1], above 21% in assay [2] and 17% in [5]. For the same compound, the Symptom initiation in assay [1] is above 21%. In addition, the IC50 (commonly the midpoint of a concentration-inhibition curve) in the assay with CCRF-CEM is 285 µg/mL (≈ 1040 µM); in assay [3], 4.1 µg/mL (≈ 15 µM); in the assay on MT4 it was 274 µg/mL (≈ 1000 µM); in assay [4] it was 2 µg/mL (≈ 7.32 µM); in assay [6] it was 3.8 µg/mL (≈ 13.9 µM).
Regarding `Nc1nc2c(ncn2CCOCP(=O)(O)O)c(=O)[nH]1` [GS-438], the IC50 stood at 12 µg/mL (≈ 41.5 µM) with CCRF-CEM; 16 µg/mL (≈ 55.3 µM) in assay [3]; 16 µg/mL (≈ 55.3 µM) in the assay on MT4; 0.19 µg/mL (≈ 0.657 µM) in assay [4]; 18 µg/mL (≈ 62.2 µM) in assay [6].
Consider `Nc1ncnc2c1ncn2COCCO`, for which the “Relative Vmax” value in the assay with Vero [7] was below 3.
`COC1=C(OC)/C(=C/COP(=O)(O)COCCn2cnc3c(N)ncnc32)OC1=O`: the Animal death in [8], in assay [9] and in assay [10] was above 21% in each case. Also, the Symptom initiation in assay [8], in assay [9] and in assay [10] was above 21% throughout. Besides, the concentration for half-maximal inhibition (IC50) came to 280 µg/mL (≈ 634 µM) in the assay on CCRF-CEM; 1.4 µg/mL (≈ 3.17 µM) in [3]; 265 µg/mL (≈ 600 µM) with MT4; 0.93 µg/mL (≈ 2.11 µM) in assay [4]; 1 µg/mL (≈ 2.27 µM) in [6]. In addition, the Ki (in general, the equilibrium dissociation constant of an inhibitor or competing ligand from its target) at Adenosine deaminase was above 800 µM.
With `COC1=C(OC)/C(=C/COP(=O)(O)OC[C@H]2O[C@@H](n3cnc4c(N)ncnc43)[C@H](O)[C@@H]2OP(=O)(O)COCCn2cnc3ncnc(N)c32)OC1=O`, the Animal death in [8], in [9] and in assay [10] was above 21% throughout. Also, the Symptom initiation in assay [8] and in assay [9] was above 21% each time. Also, the IC50 in the assay with CCRF-CEM is above 300 µg/mL; in assay [3], 4.9 µg/mL (≈ 6.36 µM); in the assay on MT4, above 300 µg/mL; in assay [4] it was 13 µg/mL (≈ 16.9 µM); in assay [6], 4.2 µg/mL (≈ 5.45 µM). On Adenosine deaminase, this compound yielded a Ki above 800 µM.
In assay [1], `Nc1ncnc2ncn(COCCO)c12` gave an Animal death above 21% and a Symptom initiation above 21%. The compound further returned an Animal death in assay [2] above 21%. Also, the “Relative Vmax” value with Vero [11] is below 3.
On to `Nc1nc2c(ncn2COCCO)c(=O)[nH]1` [ACYCLOVIR], for which, in [8], the Animal death was above 21% and the Symptom initiation was above 21%. In assay [9], the Animal death was above 21%.
With `Nc1ncnc2ncn(CCOCP(=O)(O)O)c12`, the Animal death in [1] is reported as 20%. Besides, the Symptom initiation in [2] is 15%. Besides, the IC50 with CCRF-CEM is above 300 µg/mL; in assay [3] it was 7.8 µg/mL (≈ 28.6 µM); in the assay on MT4, above 300 µg/mL; in [4] it was 27 µg/mL (≈ 98.8 µM); in [6], 9.1 µg/mL (≈ 33.3 µM).
In the case of `Nc1ncnc2c1ncn2[C@@H]1O[C@H](CO)[C@@H](O)[C@@H]1O` [VIDARABINE], in the assay with Vero [11], the “Relative Vmax” value is given as below 3.
Consider `Nc1ncnc2c1ncn2[C@@H]1O[C@H](COP(=O)(O)O)[C@@H](OP(=O)(O)COCCn2cnc3ncnc(N)c32)[C@H]1O`, for which the Animal death in [8] and in assay [10] was above 21% each time. The Symptom initiation in [8] is above 21%; in assay [10], 16%. Further, the IC50 in the assay on CCRF-CEM was above 300 µg/mL; in assay [3] it was 5.9 µg/mL (≈ 9.79 µM); in the assay on MT4 it was 298 µg/mL (≈ 495 µM); in assay [4], 17 µg/mL (≈ 28.2 µM); in [6], 6.4 µg/mL (≈ 10.6 µM).
Regarding `COC1=C(OC)/C(=C/COP(=O)(O)COCCn2cnc3c(O)nc(N)nc32)OC1=O`, the 50% inhibitory concentration (IC50) with CCRF-CEM amounted to 13 µg/mL (≈ 28.4 µM); in assay [3], 6 µg/mL (≈ 13.1 µM); in the assay with MT4, 14 µg/mL (≈ 30.6 µM); in assay [4], 0.02 µg/mL (≈ 0.0437 µM); in [6], 7.1 µg/mL (≈ 15.5 µM).
